Most compounds without a hit are left out; they make up all but 3.1% or so of the library.
Ins promoter up – MIN6 insulin promoter up-regulation; MIN6 insulin promoter-GFP reporter, high-content imaging; active compounds read high; z-score at 5 µM; 190,000 compounds, 0.3% hits;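 active means z-score above 3 at 5 µM with at least 500 cells counted in the well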
Insulin prom inh – TRM-6 insulin promoter activity inhibition | TRM-6 cells (human fetal islet line), insulin promoter-eGFP reporter, imaging; reporter expression induced with tamoxifen | inhibition, % at 2 µM | 130,000 compounds, 0.9% hits;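 active means inhibition above the mean plus 3 SD, with well images judged a real hit on visual review, cut at about 60% in these data, passing the limit was not always enough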
BB579 growth dn – yeast BB579 growth reduction in restrictive medium | 140,000 compounds, 0.51% hits | inhibition, % at 10 µM | AID 804 | S. cerevisiae BB579 growth, OD615, 48 h;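 active means inhibition above a set limit, 3 SD over the mean compound inhibition, cut at about 44% in these data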
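Assay system: S. cerevisiae DeaD strain BB579 yeast. Medium: CSMM-D restrictive synthetic medium containing dextrose (glucose). Times: 4 h cell preincubation, 48 h compound exposure, 30 °C humidified. Signal: OD615 turbidity measurement. Benchmarks: positive control amphotericin B 10 µg/mL.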
RAM network inh – yeast RAM network inhibition; S. cerevisiae dse1pr::URA3 reporter, 5-FOA growth OD615, 2 d; analog-sensitive cbk1-as2 kinase mutant strain; inhibition, % at 50 µM; 190,000 compounds, 1.8% hits; AID 868;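 active means inhibition above a set limit, 3 SD over mean compound inhibition, cut at about 8.4% in these data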;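 further: inhibition rescues growth on 5-FOA so higher OD means more RAM inhibition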
Yeast life ext – yeast lifespan extension; S. cerevisiae growth with nicotinamide, OD615; deaD strain in restrictive glucose medium; inhibition of the nicotinamide effect, % at 10 µM; 130,000 compounds, 0.68% hits;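 active means inhibition above a set limit, placed 3 SD over the median of all compounds, cut at about 26% in these data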
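assay system = DeaD-strain S. cerevisiae | buffer or medium = restrictive glucose medium | reagent = 1.5 mM nicotinamide | compound = 10 µM single point, 0.25% DMSO | incubation = 48 h compound exposure at 30 °C, humidified | signal = OD615 measurement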
A number is an active result; . = inactive; / = no result given.

SMILES	Ins promoter up	Insulin prom inh	BB579 growth dn	RAM network inh	Yeast life ext
O=S1(=O)C=C(Sc2nnc(-c3ccccc3)o2)c2ccccc21	.	.	.	.	43
CC(C)(C)NC(=O)/C=C/c1ccc(C(F)(F)F)cc1	.	.	.	.	.
Cc1cc(=O)oc2cc(OC(=O)c3nn(C(C)C)c(=O)c4ccccc34)ccc12	/	.	.	.	.
Cc1ccc2c(c1)c1c(n2C)C(C(N)=O)CCC1 (configuration not stated)	.	.	.	.	.
Cc1cc(Cl)ccc1OCC(=O)OCC(=O)Nc1ccc(F)c([N+](=O)[O-])c1	.	.	.	9.2	.
Cc1ccc(-n2c(C)nnc2SCC(=O)Nc2ccccc2)cc1	/	.	.	.	/
O=C(Nc1cc([N+](=O)[O-])ccc1N1CCCC1)c1ccco1	.	.	/	.	/
CSc1nsc2nc(=O)c(/C=C3\C(C)=Nc4ccc(C)cc43)c(N)n12	.	.	/	9.3	/
Cc1ccc(-c2nc(CSc3nc4ccccc4c(=O)n3CCO)cs2)cc1	.	.	.	.	.
CC(c1ccccc1)N(CCC(c1ccccc1)C1CCOC(C)(C)C1)C(=O)c1ccco1 (configuration not stated)	.	/	.	.	.
COc1ccc(NC(=O)c2cccnc2Nc2ccc(OC)cc2)cc1	.	74	.	.	.
O=[N+]([O-])c1ccc(O)c(/C=N/Nc2ccccn2)c1	.	/	99	.	.
CCOC(=O)c1c(NC(=O)COC(=O)c2cc(OC)c(OC)cc2[N+](=O)[O-])sc(C)c1C	.	/	.	8.6	.
Cc1cc(C)n(C(=O)CNC(=O)Cc2ccccc2)n1	.	.	.	.	.
Brc1ccc(N=C/C=C/C=C/Nc2ccc(Br)cc2)cc1	.	79.0	.	.	.
O=C(NC(=S)NNC(=O)c1cc2ccccc2cc1O)c1ccco1	.	/	/	.	/
CCOc1ccc(OCCCCn2ccnc2)cc1	3.5	.	.	.	.
CCOC(=O)/C(=N\Nc1ccc(OC)cc1)c1csc(Nc2ccccc2)n1	/	.	.	10.9	.
CC(C)(C)OC(=O)C(C)(C)O/N=C(\C(=O)O)c1csc(N)n1	.	.	/	.	/
CCOc1ccc(N(C(=O)c2ccccc2Cl)C2=NC(C)(C)CS2)cc1	.	/	/	.	/
O=C(CN1CCN(c2ccccn2)CC1)N(c1ccccc1)c1ccc2ccccc2c1	.	.	.	.	.
Cc1ccccc1Cc1c(C)nc2nc(SCC(=O)NCc3ccco3)nn2c1C	.	.	.	.	.
O=C(CCl)Nc1nc(-c2ccco2)c(-c2ccco2)s1	.	.	.	.	.
Cc1ccc(NC(=O)C(OC(=O)c2ccc(O)cc2)c2ccccc2)cc1Cl (configuration not stated)	.	.	.	8.5	.
CC(Oc1ccc(Cl)cc1Cl)c1nc(-c2ccc(NC(=O)c3ccccn3)cc2)no1 (configuration not stated)	.	.	.	11.0	/
SMILES	Ins promoter up	Insulin prom inh	BB579 growth dn	RAM network inh	Yeast life ext
CCOc1ccc(N2C(=O)CN(O)C=C3N=c4ccccc4=C32)cc1	.	/	/	.	/
NNC(=O)CCc1ccc(S(=O)(=O)N2CCOCC2)cc1	.	81	/	.	/
CN(c1cccc(NC(=O)COc2ccc(Cl)cc2Cl)c1)S(C)(=O)=O	/	.	.	8.8	/
COC(=O)c1c(C)[nH]c(C(=O)OCC(=O)N2c3ccccc3NC(=O)C2(C)C)c1C	.	.	.	.	.
COc1c(F)c(F)c(C(=O)Nc2ccc3oc(-c4ccncc4)nc3c2)c(F)c1F	/	.	.	8.9	.
COCCCN(C(=S)Nc1cc(Cl)cc(Cl)c1)C(C)c1ccncc1 (configuration not stated)	.	.	.	.	41
Cc1ccc2nc(Nc3ccccc3)c(/C=N/O)c(=O)n2c1	.	.	.	.	27
O=C(CSc1nc2ccc(Cl)cc2o1)NCc1ccc2c(c1)OCO2	4	.	.	.	.
CC1=Nc2nc(N3CCCCC3)c(C#N)c3c4c(nc(c23)N1)N(c1ccc(C(C)C)cc1)C(=O)C4	.	.	.	9.3	.
CC(C)c1ccccc1OCCCCCNCCO	/	/	.	.	.
O=C1CSC(c2ccccc2Cl)N1 (configuration not stated)	/	.	/	.	/
CCOC(=O)C1=C(C)N=c2s/c(=C3\C(=O)Nc4ccccc43)c(=O)n2C1c1ccc2c(c1)OCO2 (configuration not stated)	.	.	.	10	.
Cn1c(=O)n(C)c2cc([N+](=O)[O-])c(N3CCN(C(=O)C(C)(C)C)CC3)cc21	.	71	/	.	/
O=C(CN1N=C(c2ccccc2)CCC1=O)NCCCN1CCc2ccccc2C1	.	.	.	.	.
CCN1C/C(=C\c2cccc([N+](=O)[O-])c2)C(=O)/C(=C/c2cccc([N+](=O)[O-])c2)C1	.	100	.	.	.
CC(=O)Nc1ccc(NC(=O)C(Cc2ccccc2)NC(=O)C2CCCCC2)cc1 (configuration not stated)	.	64	.	.	.
CCOC(=O)c1c(/N=C/C2=C(O)CCCC2=O)sc(C)c1C	.	.	.	.	.
O=C(CCCCn1c(=O)c2ccccc2n(Cc2ccccc2F)c1=O)NC1CCN(Cc2ccccc2)CC1	.	.	/	.	/
Cc1ccc(/C=N/NC(=O)c2ccco2)s1	.	/	.	.	.
CCOc1ccc2nc(SCC(=O)Nc3nonc3C)[nH]c2c1	.	/	/	9.1	/
CCCCn1ccnc1C(=O)c1cccc(S(=O)(=O)N2CC(C)CC(C)C2)c1 (configuration not stated)	.	.	.	8.7	.
Cc1noc(C)c1COc1cccc(C(=O)OCCOc2ccc(F)cc2)c1	.	.	.	8.7	.
Cc1ccc(/C=N/Nc2nncc(-c3ccccc3)n2)o1	.	/	/	.	/
COc1ccc(C(=O)C(CN2CCOCC2)c2ccccc2)cc1F (configuration not stated)	.	71.4	.	.	79.1
CCOC(=O)c1nn(-c2ccc(OCC)cc2)c2nc(-c3cccc(OC)c3)c(C#N)c(=O)n12	.	.	.	9.7	.
SMILES	Ins promoter up	Insulin prom inh	BB579 growth dn	RAM network inh	Yeast life ext
COc1ccc(CN(CC(=O)NC2CCCCC2)C(=O)CCCC(=O)Nc2ccccn2)cc1	/	/	/	.	/
Cc1ccc(OCC(=O)Nc2ccc(S(=O)(=O)Nc3onc(C)c3C)cc2)cc1	.	.	.	10.4	.
CCCNNC(=O)C(O)(c1ccccc1)c1ccccc1	.	/	.	.	.
CN(C)c1ccc(NC(=O)CSCc2nc3c(nnn3Cc3ccc(F)cc3)c(=O)[nH]2)cc1	.	.	.	.	.
CCOC(=O)C1Cc2cc3c(cc2C1=O)CC(C(=O)OCC)C3=O (configuration not stated)	.	/	.	.	51
COc1cccc(NC(=O)Cn2c(-c3cncs3)nc3ccccc32)c1	5.3	.	.	.	.
CCNc1nc(NC(C)C)nc(OCC)n1	.	72	.	.	.
Cc1cc(C)cc(-n2c(=O)c3sccc3n(CC(=O)NCc3ccco3)c2=O)c1	4.6	/	.	.	.
